Results collected from several papers.
Protocols differ between the studies behind these lines.
CDK16: Cyclin-dependent kinase 16 (CDK16, Homo sapiens, UniProt Q00536)
CDK16 with cyclin Y: Cyclin-dependent kinase 16, with cyclin Y (CDK16, Homo sapiens, UniProt Q00536)

Structure (SMILES)	target	test	conditions	quantity	result
Cc1ccc(NC(=O)c2ccnc(C(F)(F)F)c2)cc1-c1cc(OCCO)nc(N2CCOCC2)c1	CDK16	binding	1 µM	remaining binding	100%
CO[C@@H]1[C@H](N(C)C(=O)c2ccccc2)C[C@H]2O[C@]1(C)n1c3ccccc3c3c4c(c5c6ccccc6n2c5c31)C(=O)NC4	CDK16	enzyme activity, inhibitor	1 µM	inhibition	5%
Cc1cc(O)c(-c2ccc([C@@H](C)CN(C)C)cc2)c2c1[nH]c(=O)c1sccc12	CDK16	enzyme activity, inhibitor	0.1 µM	inhibition	-12.9%
CC(C)S(=O)(=O)c1ccc2nccc(Nc3ccc4sc(C5CCCC5)nc4c3)c2c1	CDK16 with cyclin Y	enzyme activity, inhibitor	1 µM	activity vs control	106%
N#Cc1ccc(NC(=O)Nc2ccccc2)cc1	CDK16	cell-free assay, competition with immobilised ligand	25 µM	remaining binding	68%
COc1ccc2oc(-c3ccc4nc(N)oc4c3)c/c(=N\c3ccccc3NC(=O)CCN)c2c1	CDK16 with cyclin Y	binding	1 µM	remaining binding	107%
CCCCC(=O)Nc1ccc(-c2ccc3ncn(CCC)c(=O)c3c2)cn1	CDK16	binding, competition with immobilised ligand	0.5 µM	remaining binding	90%
COc1ccc2[nH]c3c4[nH]c5ccc(OC)cc5c4c4c(c3c2c1)C(=O)NC4=O	CDK16	binding	1 µM	remaining binding	99%
C=CC(=O)N1CCC[C@@H](n2nc(-c3ccc(Oc4ccccc4)cc3)c3c(N)ncnc32)C1	CDK16	enzyme activity, inhibitor	1 µM	inhibition	10%
